Measured values from paper PMC4883002 (Environmental science & technology, 2016).
Counter-ions that a name gives are not always drawn.

Legend:
[1] = target: human serum albumin (HSA) Site I (Homo sapiens, UniProt P02768); test: Displacement of the Site I-selective fluorescent probe DNSA from HSA; format: binding; conditions: for Site I binding (DNSA displacement), result in words: 10 µM HSA, 20 µM DNSA, pH 7.4, 25°C, numeric EC50 values only in Figures 4-6; for fluorescence of the site I probe, DNSA: at higher concentrations of ligand
In short: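 Fatty acid- and globulin-free HSA in 0.1 M potassium phosphate, pH 7.4, with DNSA probe and increasing ligand concentrations (DMSO stocks; final DMSO <0.8% v/v; DMSO-only controls). Fluorescence read after 5 min at 25°C, ex 350/em 460 nm. Triplicates, each averaging six readings, as % of control.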

HSA [2] = conditions: cited from earlier work
HSA [3] = conditions: cited from earlier work; remark: listed apart in the source
human serum albumin = conditions: HSA binding, previously published; cited from earlier work

human serum albumin (HSA) Site I, sequence (P02768 25-609): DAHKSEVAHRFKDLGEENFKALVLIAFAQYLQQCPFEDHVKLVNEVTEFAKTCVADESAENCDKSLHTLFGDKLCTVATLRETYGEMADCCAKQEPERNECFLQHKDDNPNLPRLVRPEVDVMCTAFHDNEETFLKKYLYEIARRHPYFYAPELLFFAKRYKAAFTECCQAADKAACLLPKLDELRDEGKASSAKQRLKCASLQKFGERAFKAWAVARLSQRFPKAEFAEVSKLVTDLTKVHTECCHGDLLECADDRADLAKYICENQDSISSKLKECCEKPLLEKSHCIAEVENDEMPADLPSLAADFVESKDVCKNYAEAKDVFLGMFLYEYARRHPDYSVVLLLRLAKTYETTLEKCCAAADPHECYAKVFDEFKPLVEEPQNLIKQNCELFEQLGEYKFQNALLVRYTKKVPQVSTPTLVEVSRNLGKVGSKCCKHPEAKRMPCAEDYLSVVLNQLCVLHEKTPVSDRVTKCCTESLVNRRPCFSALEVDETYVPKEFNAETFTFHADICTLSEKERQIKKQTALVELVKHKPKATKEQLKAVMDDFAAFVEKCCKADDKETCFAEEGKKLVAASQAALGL

SMILES | Site I binding (DNSA displacement), result in words [1] | binding to Site II (HSA [2]) | binding to Sudlow Site I (HSA [2]) | also measured
Oc1ccc(-c2ccc(Cl)cc2)cc1 [4’-OH-PCB 3] | significant binding |  |  | 
Oc1ccc(-c2cc(Cl)ccc2Cl)cc1 [4’-OH-PCB 9] | no significant binding |  |  | 
O=S(=O)(O)Oc1ccc(-c2ccc(Cl)cc2)cc1 [4’-PCB 3 sulfate] | significant binding |  |  | 
O=S(=O)(O)Oc1ccc(-c2ccc(Cl)c(Cl)c2)cc1 [4’-PCB 12 sulfate] | no significant binding |  |  | 
O=S(=O)(O)Oc1ccc(-c2ccc(Cl)c(Cl)c2)c(Cl)c1 [4’-PCB 33 sulfate] |  |  |  | fluorescence of the site I probe, DNSA [1]: increased
O=S(=O)(O)Oc1ccc(-c2ccc(Cl)c(Cl)c2)cc1Cl [4’-PCB 35 sulfate] | lack of interaction |  |  | fluorescence of the site I probe, DNSA [1]: increased
Clc1ccc(-c2cc(Cl)c(Cl)cc2Cl)cc1Cl [PCB 118] |  | no binding | bound with high affinity | 
Clc1cc(Cl)c(-c2cc(Cl)c(Cl)cc2Cl)cc1Cl [PCB 153] |  | no binding | bound with high affinity | HSA binding site (HSA [3]): bound to a single site of HSA, Sudlow Site II
Clc1ccc(-c2cc(Cl)c(Cl)c(Cl)c2)cc1Cl [compound 126] |  | no binding | bound with high affinity | 
O=C(O)c1ccccc1Nc1cccc(C(F)(F)F)c1 [flufenamic acid] |  |  |  | Ka (human serum albumin): 156000 M⁻¹
